Assay [1] has as its target T1, Retinoic acid receptor beta (Homo sapiens) (UniProt P10826).
T1 sequence (whole entry): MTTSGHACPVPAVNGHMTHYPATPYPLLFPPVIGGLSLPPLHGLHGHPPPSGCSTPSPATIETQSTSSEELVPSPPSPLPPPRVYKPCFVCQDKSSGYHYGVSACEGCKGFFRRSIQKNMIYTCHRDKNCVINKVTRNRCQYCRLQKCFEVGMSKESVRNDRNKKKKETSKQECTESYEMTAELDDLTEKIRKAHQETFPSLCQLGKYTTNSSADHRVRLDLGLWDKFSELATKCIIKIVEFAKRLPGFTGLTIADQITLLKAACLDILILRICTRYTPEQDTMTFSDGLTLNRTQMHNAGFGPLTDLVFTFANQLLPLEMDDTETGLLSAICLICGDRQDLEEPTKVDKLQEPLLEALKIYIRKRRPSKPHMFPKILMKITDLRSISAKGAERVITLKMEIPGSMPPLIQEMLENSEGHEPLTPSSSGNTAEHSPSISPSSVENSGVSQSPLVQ
Nature of the assay: Relative transcriptional activation in CV-1 cells expressing RAR beta receptor compared to ATRA. Type of assay: functional, cell-based. The following applies: Cercopithecidae.

The target of assay [2] is T2, Retinoic acid receptor alpha (Homo sapiens) (UniProt P10276).
T2 sequence (whole entry): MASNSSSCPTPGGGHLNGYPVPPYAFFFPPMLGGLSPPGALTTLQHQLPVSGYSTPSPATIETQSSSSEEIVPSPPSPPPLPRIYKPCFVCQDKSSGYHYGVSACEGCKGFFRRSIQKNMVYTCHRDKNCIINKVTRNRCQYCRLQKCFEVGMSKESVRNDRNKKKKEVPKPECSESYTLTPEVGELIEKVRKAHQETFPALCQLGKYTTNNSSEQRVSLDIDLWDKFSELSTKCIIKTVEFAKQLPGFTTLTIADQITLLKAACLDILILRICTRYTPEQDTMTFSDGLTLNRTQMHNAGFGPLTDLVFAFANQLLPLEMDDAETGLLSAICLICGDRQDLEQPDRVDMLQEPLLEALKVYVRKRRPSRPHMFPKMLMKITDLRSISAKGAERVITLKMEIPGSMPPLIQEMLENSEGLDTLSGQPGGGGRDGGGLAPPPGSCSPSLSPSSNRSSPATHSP
The assay is described as follows: Relative transcriptional activation in CV-1 cells expressing RAR alpha receptor compared to ATRA. Format: functional, cell-based. The following applies: Cercopithecidae.

Assay [3] addresses T1, Retinoic acid receptor beta (Homo sapiens). The assay is described as follows: Inhibition of [3H]ATRA-Hl60 binding to Retinoic acid receptor beta relative to ATRA. Summed up: (§1)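 Competitive binding at individual RAR subtypes, run with [3H]ATRA as radioligand. Affinity is given as IC50 relative to that of ATRA.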
The next assay concerns HL-60. Nature of the assay: Effective dose for induction of HL-60 cell differentiation. Format: functional, Homo sapiens. Summed up: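 HL-60 cells treated with retinoid. Differentiation scored by the CD11b marker. Activity expressed relative to ATRA, as EC30/ATRA EC30.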
For assay [4], the target named is T3, Retinoic acid receptor gamma (Homo sapiens) (UniProt P13631).
T3 sequence (whole entry): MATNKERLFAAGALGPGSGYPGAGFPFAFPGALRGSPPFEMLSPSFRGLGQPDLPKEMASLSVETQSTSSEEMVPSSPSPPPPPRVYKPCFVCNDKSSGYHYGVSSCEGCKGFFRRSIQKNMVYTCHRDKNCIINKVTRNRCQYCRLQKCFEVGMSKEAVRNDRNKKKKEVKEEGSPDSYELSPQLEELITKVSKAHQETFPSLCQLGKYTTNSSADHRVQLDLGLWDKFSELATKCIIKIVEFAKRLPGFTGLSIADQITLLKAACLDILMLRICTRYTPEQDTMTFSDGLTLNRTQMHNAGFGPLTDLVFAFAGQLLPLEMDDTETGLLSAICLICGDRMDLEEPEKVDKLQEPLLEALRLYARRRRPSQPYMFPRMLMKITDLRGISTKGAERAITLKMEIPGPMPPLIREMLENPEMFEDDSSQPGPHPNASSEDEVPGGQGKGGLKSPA
Nature of the assay: Inhibition of [3H]ATRA-Hl60 binding to Retinoic acid receptor gamma relative to ATRA. Summed up:
as §1

The target of assay [5] is T3, Retinoic acid receptor gamma (Homo sapiens). Nature of the assay: Relative transcriptional activation in CV-1 cells expressing RAR gamma receptor compared to ATRA. The following applies: Cercopithecidae. Type of assay: functional, cell-based.
For assay [6] the target is unchanged. Nature of the assay: Inhibition of [3H]ATRA-Hl60 binding to Retinoic acid receptor gamma relative to ATRA; Not detectable. The method in brief:
as §1

In assay [7] the target is T2, Retinoic acid receptor alpha (Homo sapiens). Nature of the assay: Relative transcriptional activation in CV-1 cells expressing RAR alpha receptor compared to ATRA; Not detectable. Format: functional, cell-based. The conditions noted are these: Cercopithecidae.
Assay [8] addresses T1, Retinoic acid receptor beta (Homo sapiens). The assay is described as follows: Relative transcriptional activation in CV-1 cells expressing RAR beta receptor compared to ATRA; Not detectable. The conditions noted are these: Cercopithecidae. Type of assay: functional, cell-based.
For assay [9] the target is unchanged. Nature of the assay: Inhibition of [3H]ATRA-Hl60 binding to Retinoic acid receptor beta relative to ATRA; Not detectable. The method in brief: as §1
Assay [10] has as its target T3, Retinoic acid receptor gamma (Homo sapiens). The assay is described as follows: Relative transcriptional activation in CV-1 cells expressing RAR gamma receptor compared to ATRA; Not detectable. Format: functional, cell-based. The following applies: Cercopithecidae.

Here are results for five molecules from ChEMBL document CHEMBL1133434, “Novel retinoic acid receptor alpha agonists: syntheses and evaluation of pyrazole derivatives” (Bioorg Med Chem Lett, 2000).

For `CC(C)c1cc(-c2ccc(-c3ccc(C(=O)O)cc3)[nH]2)nn1C(C)(C)C`, the Relative EC30 in assay [1] was found to be 0.63 nM; in [2], 0.22 nM; in assay [5] it was 2.3 nM. Besides, the values for the Relative IC50 in assay [3] and in [4] were 110 nM and 70 nM, respectively. Further, in the assay with HL-60, the ED30 is listed as 0.05 nM.
With `CC(C)c1cc(-c2ccc(-c3ccc(C(=O)O)cc3)[nH]2)nn1C(C)C`, the Relative EC30 in assay [1] is 1.8 nM; in assay [2], 0.19 nM; in [5], 14 nM. In addition, the Relative IC50 is 660 nM in assay [3] and > 1000 nM in assay [6]. Moreover, in the assay on HL-60, the ED30 amounted to 0.27 nM.
As for `CC1=C(/C=C/C(C)=C/C=C/C(C)=C/C(=O)O)C(C)(C)CCC1` [TRETINOIN], the ED30 in the assay on HL-60 was 1.5 nM.
As for `Cc1ccc(C)c(-n2nc(-c3ccc(-c4ccc(C(=O)O)cc4)[nH]3)cc2C(C)C)c1`, the Relative EC30 in assay [7], in assay [8] and in [10] was > 10000 nM each time. For the same molecule, the Relative IC50 in [9] and in assay [6] was > 1000 nM each time. Further, the ED30 in the assay with HL-60 was >10000 nM.
Consider `CC(C)c1cc(-c2ccc(-c3ccc(C(=O)O)cc3)[nH]2)nn1CC(F)(F)F`, for which the Relative EC30 stood at 15 nM in assay [1], 1 nM in assay [2] and 88 nM in assay [5]. Also, the Relative IC50 in assay [9] and in [6] was > 1000 nM each time. For the same molecule, the ED30 with HL-60 came out at 0.62 nM.
